Assay results from ChEMBL document CHEMBL3758148, “4-Phenylpyridin-2-one Derivatives: A Novel Class of Positive Allosteric Modulator of the M1 Muscarinic Acetylcholine Receptor” (J Med Chem, 2016).

Tests used:
[1] = biological target: T1, Muscarinic acetylcholine receptor M1 (Homo sapiens) (UniProt P11229); test: Displacement of [3H]NMS from human muscarinic M1 receptor expressed in CHO Flp-In cells after 1 hr by microbeta liquid scintillation counting-based radioligand binding assay; assay type: cell-based
T1 sequence (whole entry): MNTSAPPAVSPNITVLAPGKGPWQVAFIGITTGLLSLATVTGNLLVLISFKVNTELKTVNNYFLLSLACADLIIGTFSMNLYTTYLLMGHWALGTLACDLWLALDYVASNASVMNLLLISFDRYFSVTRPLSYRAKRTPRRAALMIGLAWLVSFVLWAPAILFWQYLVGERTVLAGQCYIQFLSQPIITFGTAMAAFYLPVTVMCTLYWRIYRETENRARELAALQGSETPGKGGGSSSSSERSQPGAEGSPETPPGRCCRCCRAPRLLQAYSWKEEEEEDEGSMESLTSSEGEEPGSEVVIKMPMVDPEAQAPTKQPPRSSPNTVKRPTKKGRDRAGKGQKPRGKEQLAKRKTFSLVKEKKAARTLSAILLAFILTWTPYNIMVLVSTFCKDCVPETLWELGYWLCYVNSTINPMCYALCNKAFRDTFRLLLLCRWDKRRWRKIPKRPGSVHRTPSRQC
How it was run: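 Intact adherent Flp-In CHO cells expressing hM1 (10⁴ cells/well), incubated with 0.2 nM [3H]NMS, varying ACh and modulator in HEPES-buffered saline pH 7.4 for 1 h at 37 °C. Washed with ice-cold 0.9% NaCl, then scintillation counted. Fitted to an allosteric ternary complex model with [3H]NMS KA 0.2 nM. Mean ± SEM, ≥3 experiments in duplicate.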

[2] = biological target: T1, Muscarinic acetylcholine receptor M1 (Homo sapiens); test: Positive allosteric modulation of human muscarinic M1 receptor expressed in CHO Flp-In cells assessed as functional cooperativity with acetylcholine measured as IP1 accumulation after 1 hr by HTRF method; assay type: cell-based
How it was run: (§1)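 Suspended Flp-In CHO cells stably expressing hM1, stimulated at 10⁶ cells/ml in HEPES buffer with 50 mM LiCl, pH 7.4, using increasing ACh with or without increasing modulator, 1 h at 37 °C, 5% CO2. IP1 read by HTRF (665/590 nm ratio). Curves fitted globally to the operational model of allosterism, with KB fixed from binding. Mean ± SEM, ≥3 experiments in duplicate.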

[3] = biological target: T1, Muscarinic acetylcholine receptor M1 (Homo sapiens); test: Allosteric agonist activity at human muscarinic M1 receptor expressed in CHO Flp-In cells assessed as intrinsic activity measured as IP1 accumulation after 1 hr by HTRF method; assay type: functional, cell-based; how it was run: as §1

| SMILES | Kb [1] [µM] | pKb [1] | log(activity) [2] | Intrinsic activity [3] | log(IA) [3] |
| --- | --- | --- | --- | --- | --- |
| CCn1cc(-c2ccc(COc3ccccc3-c3ccn([C@H]4CCCC[C@@H]4O)c(=O)c3)cc2)cn1 (racemic) | 41 | 4.38 | 2.26 | 0.89 | -0.05 |
| Cn1cc(-c2ccc(COc3ccccc3-c3ccn([C@H]4CCCC[C@@H]4O)c(=O)c3)c(F)c2)cn1 (racemic) | 31 | 4.51 | 1.93 | 0.43 | -0.37 |
| O=c1cc(-c2ccccc2NCc2ccc(-c3cccnc3)cc2)ccn1[C@H]1CCCC[C@@H]1O (racemic) | 21 | 4.67 | 0.47 | 0.74 | -0.13 |
| O=c1cc(-c2ccccc2OCc2ccccc2)ccn1[C@H]1CCCC[C@@H]1O (racemic) | 28 | 4.55 | 0.94 | 0.58 | -0.24 |
| Cn1cc(-c2ccc(COc3ccccc3-c3cc(=O)n([C@H]4CCCC[C@@H]4O)cn3)cc2)cn1 (racemic) | 13 | 4.88 | 2.75 | 2.51 | 0.4 |
| NC(=O)c1cccc(COc2ccccc2-c2ccn([C@H]3CCCC[C@@H]3O)c(=O)c2)c1 (racemic) | 91 | 4.04 | 0.87 | – | -3 |
| COc1cccc(COc2ccccc2-c2ccn([C@H]3CCCC[C@@H]3O)c(=O)c2)c1 (racemic) | 65 | 4.19 | 0.84 | 1.45 | 0.16 |
| CCCCn1cc(-c2ccc(COc3ccccc3-c3ccn([C@H]4CCCC[C@@H]4O)c(=O)c3)cc2)cn1 (racemic) | 14 | 4.86 | 0.75 | 0.5 | -0.3 |
| O=c1cc(-c2ccccc2OCc2ccc(-c3ccncc3)cc2)ccn1[C@H]1CCCC[C@@H]1O (racemic) | 11 | 4.95 | 1.01 | 0.43 | -0.37 |
| O=c1cc(-c2ccccc2OCc2ccc(-c3cnn(CCO)c3)cc2)ccn1[C@H]1CCCC[C@@H]1O (racemic) | 37 | 4.43 | 2.49 | 0.77 | -0.11 |
| O=c1cc(-c2ccccc2OCc2ccc(-c3cccnc3)cc2)ccn1[C@H]1CCCC[C@@H]1O (racemic) | 19 | 4.72 | 1.29 | 0.38 | -0.42 |
| O=c1cc(-c2ccccc2OCc2ccc(-c3cnn(C4CCCC4)c3)cc2)ccn1[C@H]1CCCC[C@@H]1O (racemic) | 4 | 5.45 | 1.92 | 0.38 | -0.42 |
| O=c1cc(-c2ccccc2OCc2ccccc2F)ccn1[C@H]1CCCC[C@@H]1O (racemic) | 30 | 4.52 | 0.62 | 0.44 | -0.36 |
| Cn1cc(-c2ccc(COc3ccccc3-c3ccn([C@H]4CCCC[C@@H]4O)c(=O)c3)cn2)cn1 (racemic) | 32 | 4.5 | 2.15 | – | -3 |
| COC(=O)c1cccc(COc2ccccc2-c2ccn([C@H]3CCCC[C@@H]3O)c(=O)c2)c1 (racemic) | 100 | 3.99 | 0.52 | 0.15 | -0.82 |
| NC(=O)c1ccc(COc2ccccc2-c2ccn([C@H]3CCCC[C@@H]3O)c(=O)c2)cc1 (racemic) | 22 | 4.66 | 2.36 | 0.89 | 0.05 |
| N#Cc1cccc(COc2ccccc2-c2ccn([C@H]3CCCC[C@@H]3O)c(=O)c2)c1 (racemic) | 87 | 4.06 | 0.88 | 0.25 | -0.59 |
| O=C(O)c1ccc(COc2ccccc2-c2ccn([C@H]3CCCC[C@@H]3O)c(=O)c2)cc1 (racemic) | – | 3.88 | 0.92 | – | -1.24 |
| O=c1cc(-c2ccccc2OCc2cccc(C(F)(F)F)c2)ccn1[C@H]1CCCC[C@@H]1O (racemic) | 30 | 4.53 | 0 | 1.02 | 0.01 |

Now from value to molecule:

| Kb [1] [µM] | pKb [1] | log(activity) [2] | Intrinsic activity [3] | log(IA) [3] | SMILES |
| --- | --- | --- | --- | --- | --- |
| 35 | 4.45 | 1.34 | 0.16 | -0.8 | O=c1cc(-c2ccccc2OCc2ccc(-c3cncnc3)cc2)ccn1[C@H]1CCCC[C@@H]1O (racemic) |
| 41 | 4.38 | 0.85 | 0.78 | -0.11 | O=c1cc(-c2ccccc2OCc2cccc(F)c2)ccn1[C@H]1CCCC[C@@H]1O (racemic) |
| 23 | 4.64 | 1.78 | 0.3 | -0.52 | CCCn1cc(-c2ccc(COc3ccccc3-c3ccn([C@H]4CCCC[C@@H]4O)c(=O)c3)cc2)cn1 (racemic) |
| 87 | 4.06 | 0.96 | 0.54 | -0.26 | COC(=O)c1ccc(COc2ccccc2-c2ccn([C@H]3CCCC[C@@H]3O)c(=O)c2)cc1 (racemic) |
| – | 3.86 | 0.68 | 1.1 | 0.04 | O=c1cc(-c2ccccc2NCc2ccc(-c3cncnc3)cc2)ccn1[C@H]1CCCC[C@@H]1O (racemic) |
| 60 | 4.22 | 1.15 | 1 | 0 | O=c1cc(-c2ccccc2OCc2ccc(F)cc2)ccn1[C@H]1CCCC[C@@H]1O (racemic) |
| 42 | 4.38 | -0.41 | 1.34 | 0.13 | Cn1cc(-c2ccc(COc3c(F)ccc(F)c3-c3ccn([C@H]4CCCC[C@@H]4O)c(=O)c3)cc2)cn1 (racemic) |
| 10 | 4.99 | 1.09 | 1.38 | 0.14 | O=c1cc(-c2ccccc2OCc2ccc(-c3ccccc3)cc2)ccn1[C@H]1CCCC[C@@H]1O (racemic) |
| 11 | 4.96 | 0.8 | 0.45 | -0.35 | O=c1cc(-c2ccccc2OCc2ccc(-c3nccs3)cc2)ccn1[C@H]1CCCC[C@@H]1O (racemic) |
| 28 | 4.56 | 1.61 | 0.57 | -0.24 | O=c1cc(-c2ccccc2OCc2ccc(-c3ncco3)cc2)ccn1[C@H]1CCCC[C@@H]1O (racemic) |
| 36 | 4.44 | 0.4 | 0.77 | -0.11 | O=c1cc(-c2ccccc2OCc2ccc(C(F)(F)F)cc2)ccn1[C@H]1CCCC[C@@H]1O (racemic) |
| 14 | 4.85 | 0.49 | 0.19 | -0.73 | N#Cc1ccc(COc2ccccc2-c2ccn([C@H]3CCCC[C@@H]3O)c(=O)c2)cc1 (racemic) |
